# Assay results from ChEMBL document CHEMBL3352444, “Bioactive spirobisnaphthalenes from the endophytic fungus Berkleasmium sp” (J Nat Prod, 2014).
# Key:
# A2780 = experiment: Cytotoxicity against human A2780 cells by MTT assay
# [1] = Cytotoxicity against human HCT8 cells by MTT assay; conditions: HCT-8
# [2] = test system: Staphylococcus haemolyticus; experiment: Antibacterial activity against Staphylococcus haemolyticus ATCC 29970 by modified broth dilution method; type: functional
# In short: (§1)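 MIC read in 96-well plates by a modified broth dilution test; streptomycin sulfate as positive control.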
# Pyricularia oryzae = experiment: Antifungal activity against Magnaporthe oryzae assessed as inhibition of spore germination incubated for 8 hrs; type: functional, organism-based
# Pseudomonas = experiment: Antibacterial activity against Pseudomonas lachrymans ATCC 11921 by modified broth dilution method; type: functional; in short: as §1
# [3] = test system: Agrobacterium tumefaciens; experiment: Antibacterial activity against Agrobacterium tumefaciens No.8 ATCC 11158 by modified broth dilution method; type: functional; in short: as §1
# Xanthomonas vesicatoria = experiment: Antibacterial activity against Xanthomonas vesicatoria ATCC 11633 by modified broth dilution method; type: functional; in short: as §1
# A549 = experiment: Cytotoxicity against human A549 cells by MTT assay; type: functional, cell-based
# Ralstonia solanacearum = experiment: Antibacterial activity against Ralstonia solanacearum ATCC 11696 by modified broth dilution method; type: functional
# Bacillus subtilis = experiment: Antibacterial activity against Bacillus subtilis ATCC 11562 by modified broth dilution method; type: functional; in short: as §1
# [4] = Cytotoxicity against human BGC823 cells by MTT assay; conditions: BGC-823
# [5] = Cytotoxicity against human Bel7402 cells by MTT assay; conditions: Bel-7402
smiles,measurement,setting,value
Oc1cccc2c1[C@@H](O)[C@H]1O[C@H]1C21Oc2cccc3cccc(c23)O1,IC50,A2780,> 10 µM
same,IC50,[1],> 10 µM
same,MIC,[2],25 µg/mL
same,IC50,Pyricularia oryzae,32.3 µg/mL
same,MIC,Pseudomonas,37.5 µg/mL
same,MIC,[3],37.5 µg/mL
same,MIC,Xanthomonas vesicatoria,37.5 µg/mL
same,IC50,A549,> 10 µM
same,MIC,Ralstonia solanacearum,37.5 µg/mL
same,MIC,Bacillus subtilis,25 µg/mL
same,IC50,[4],> 10 µM
same,IC50,[5],> 10 µM
O=C1C=C[C@H](O)[C@@]23O[C@@]12C1(Oc2cccc4cccc(c24)O1)[C@H](O)[C@@H](O)[C@@H]3O,IC50,A2780,> 10 µM
same,IC50,[1],> 10 µM
same,MIC,[2],200 µg/mL
same,IC50,Pyricularia oryzae,> 200 µg/mL
same,MIC,Pseudomonas,150 µg/mL
same,MIC,[3],200 µg/mL
same,MIC,Xanthomonas vesicatoria,150 µg/mL
same,IC50,A549,> 10 µM
same,MIC,Ralstonia solanacearum,200 µg/mL
same,MIC,Bacillus subtilis,200 µg/mL
same,IC50,[4],> 10 µM
same,IC50,[5],> 10 µM
O=C1C[C@@H](O)[C@H](O)[C@@]23O[C@@]12C1(Oc2cccc4cccc(c24)O1)[C@@H]1O[C@@H]1[C@@H]3O,IC50,A2780,5.8 µM
same,IC50,[1],1.7 µM
same,MIC,[2],75 µg/mL
same,IC50,Pyricularia oryzae,> 200 µg/mL
same,MIC,Pseudomonas,75 µg/mL
same,MIC,[3],75 µg/mL
same,MIC,Xanthomonas vesicatoria,75 µg/mL
same,IC50,A549,3.2 µM
same,MIC,Ralstonia solanacearum,75 µg/mL
same,MIC,Bacillus subtilis,75 µg/mL
same,IC50,[4],3.3 µM
same,IC50,[5],3.3 µM
CO[C@@H]1CC(=O)[C@]23O[C@]2([C@@H](O)[C@H]2O[C@H]2C32Oc3cccc4cccc(c34)O2)[C@H]1O,IC50,A2780,> 10 µM
same,IC50,[1],> 10 µM
same,MIC,[2],50 µg/mL
same,IC50,Pyricularia oryzae,> 200 µg/mL
same,MIC,Pseudomonas,37.5 µg/mL
same,MIC,[3],50 µg/mL
same,MIC,Xanthomonas vesicatoria,37.5 µg/mL
same,IC50,A549,8.7 µM
same,MIC,Ralstonia solanacearum,37.5 µg/mL
same,MIC,Bacillus subtilis,37.5 µg/mL
same,IC50,[4],> 10 µM
same,IC50,[5],6.4 µM
Oc1ccc(O)c2c1[C@@H](O)[C@H]1O[C@H]1C21Oc2cccc3cccc(c23)O1,IC50,A2780,> 10 µM
same,IC50,[1],> 10 µM
same,MIC,[2],250 µg/mL
same,IC50,Pyricularia oryzae,76.7 µg/mL
same,MIC,Pseudomonas,200 µg/mL
same,MIC,[3],250 µg/mL
same,MIC,Xanthomonas vesicatoria,200 µg/mL
same,IC50,A549,> 10 µM
same,MIC,Ralstonia solanacearum,250 µg/mL
same,MIC,Bacillus subtilis,100 µg/mL
same,IC50,[4],> 10 µM
same,IC50,[5],> 10 µM
O=C1C[C@@H](O)C2(Oc3cccc4cccc(c34)O2)c2c(O)ccc(O)c21,IC50,A2780,> 10 µM
same,IC50,[1],> 10 µM
same,MIC,[2],50 µg/mL
same,IC50,Pyricularia oryzae,64.8 µg/mL
same,MIC,Pseudomonas,37.5 µg/mL
same,MIC,[3],37.5 µg/mL
same,MIC,Xanthomonas vesicatoria,50 µg/mL
same,IC50,A549,> 10 µM
same,MIC,Ralstonia solanacearum,37.5 µg/mL
same,MIC,Bacillus subtilis,37.5 µg/mL
same,IC50,[4],> 10 µM
same,IC50,[5],> 10 µM
Oc1ccc(O)c2c1C=C[C@@H](O)C21Oc2cccc3cccc(c23)O1,IC50,A2780,> 10 µM
same,IC50,[1],> 10 µM
same,MIC,[2],37.5 µg/mL
same,IC50,Pyricularia oryzae,35.9 µg/mL
same,MIC,Pseudomonas,25 µg/mL
same,MIC,[3],37.5 µg/mL
same,MIC,Xanthomonas vesicatoria,37.5 µg/mL
same,IC50,A549,> 10 µM
same,MIC,Ralstonia solanacearum,37.5 µg/mL
same,MIC,Bacillus subtilis,50 µg/mL
same,IC50,[4],> 10 µM
same,IC50,[5],> 10 µM
O=C1C(Cl)=CC2(Oc3cccc4cccc(c34)O2)[C@]23O[C@]12[C@H](O)CCC3=O,IC50,A2780,1.3 µM
same,IC50,[1],4.2 µM
same,MIC,[2],25 µg/mL
same,IC50,Pyricularia oryzae,9.1 µg/mL
same,MIC,Pseudomonas,25 µg/mL
same,MIC,[3],25 µg/mL
same,MIC,Xanthomonas vesicatoria,25 µg/mL
same,IC50,A549,1.6 µM
same,MIC,Ralstonia solanacearum,25 µg/mL
same,MIC,Bacillus subtilis,50 µg/mL
same,IC50,[4],2.6 µM
same,IC50,[5],2.5 µM
O=C1CC[C@@H](O)[C@@]23O[C@@]12C1(Oc2cccc4cccc(c24)O1)[C@H](O)[C@@H](O)[C@@H]3O,IC50,A2780,> 10 µM
same,IC50,[1],> 10 µM
same,MIC,[2],> 250 µg/mL
same,IC50,Pyricularia oryzae,> 200 µg/mL
same,MIC,Pseudomonas,> 250 µg/mL
same,MIC,[3],> 250 µg/mL
same,MIC,Xanthomonas vesicatoria,> 250 µg/mL
same,IC50,A549,> 10 µM
same,MIC,Ralstonia solanacearum,> 250 µg/mL
same,MIC,Bacillus subtilis,> 250 µg/mL
same,IC50,[4],> 10 µM
same,IC50,[5],> 10 µM
O[C@@H]1[C@@H](O)C2(Oc3cccc4cccc(c34)O2)[C@@]23O[C@@]2([C@@H](O)C=C[C@H]3O)[C@H]1O,IC50,A2780,> 10 µM
same,IC50,[1],> 10 µM
same,MIC,[2],> 250 µg/mL
same,IC50,Pyricularia oryzae,> 200 µg/mL
same,MIC,Pseudomonas,> 250 µg/mL
same,MIC,[3],> 250 µg/mL
same,MIC,Xanthomonas vesicatoria,> 250 µg/mL
same,IC50,A549,> 10 µM
same,MIC,Ralstonia solanacearum,> 250 µg/mL
same,MIC,Bacillus subtilis,> 250 µg/mL
same,IC50,[4],> 10 µM
same,IC50,[5],> 10 µM
O[C@@H]1[C@@H](O)C2(Oc3cccc4cccc(c34)O2)[C@@]23O[C@@]2([C@@H](O)CC[C@H]3O)[C@H]1O,IC50,A2780,> 10 µM
same,IC50,[1],> 10 µM
same,MIC,[2],> 250 µg/mL
same,IC50,Pyricularia oryzae,> 200 µg/mL
same,MIC,Pseudomonas,> 250 µg/mL
same,MIC,[3],> 250 µg/mL
same,MIC,Xanthomonas vesicatoria,> 250 µg/mL
same,IC50,A549,> 10 µM
same,MIC,Ralstonia solanacearum,> 250 µg/mL
same,MIC,Bacillus subtilis,> 250 µg/mL
same,IC50,[4],> 10 µM
same,IC50,[5],> 10 µM
O=C1C[C@H](O)[C@H](O)C2=C[C@H](O)[C@@H](O)C3(Oc4cccc5cccc(c45)O3)[C@]12O,IC50,A2780,> 10 µM
same,IC50,[1],> 10 µM
same,MIC,[2],> 250 µg/mL
same,IC50,Pyricularia oryzae,> 200 µg/mL
same,MIC,Pseudomonas,> 250 µg/mL
same,MIC,[3],> 250 µg/mL
same,MIC,Xanthomonas vesicatoria,> 250 µg/mL
same,IC50,A549,> 10 µM
same,MIC,Ralstonia solanacearum,> 250 µg/mL
same,MIC,Bacillus subtilis,> 250 µg/mL
same,IC50,[4],> 10 µM
same,IC50,[5],> 10 µM
O=C1CCC2(Oc3cccc4cccc(c34)O2)c2c(Cl)ccc(O)c21,IC50,A2780,> 10 µM
same,IC50,[1],> 10 µM
same,MIC,[2],> 250 µg/mL
same,IC50,Pyricularia oryzae,> 200 µg/mL
same,MIC,Pseudomonas,> 250 µg/mL
same,MIC,[3],> 250 µg/mL
same,MIC,Xanthomonas vesicatoria,> 250 µg/mL
same,IC50,A549,> 10 µM
same,MIC,Ralstonia solanacearum,> 250 µg/mL
same,MIC,Bacillus subtilis,> 250 µg/mL
same,IC50,[4],> 10 µM
same,IC50,[5],> 10 µM
O=C1C[C@H](O)[C@H](O)[C@@]23O[C@@]12C1(Oc2cccc4cccc(c24)O1)[C@@H]1O[C@@H]1[C@@H]3O,IC50,A2780,> 10 µM
same,IC50,[1],> 10 µM
same,MIC,[2],> 250 µg/mL
same,IC50,Pyricularia oryzae,> 200 µg/mL
same,MIC,Pseudomonas,> 250 µg/mL
same,MIC,[3],> 250 µg/mL
same,MIC,Xanthomonas vesicatoria,> 250 µg/mL
same,IC50,A549,> 10 µM
same,MIC,Ralstonia solanacearum,> 250 µg/mL
same,MIC,Bacillus subtilis,> 250 µg/mL
same,IC50,[4],> 10 µM
same,IC50,[5],> 10 µM
O[C@@H]1C=C[C@H](O)[C@@]23O[C@@]12C1(Oc2cccc4cccc(c24)O1)[C@@H]1O[C@@H]1[C@@H]3O,IC50,A2780,> 10 µM
same,IC50,[1],> 10 µM
same,MIC,[2],> 250 µg/mL
same,IC50,Pyricularia oryzae,> 200 µg/mL
same,MIC,Pseudomonas,> 250 µg/mL
same,MIC,[3],> 250 µg/mL
same,MIC,Xanthomonas vesicatoria,> 250 µg/mL
same,IC50,A549,> 10 µM
same,MIC,Ralstonia solanacearum,> 250 µg/mL
same,MIC,Bacillus subtilis,> 250 µg/mL
same,IC50,[4],> 10 µM
same,IC50,[5],> 10 µM
O[C@@H]1CC[C@H](O)[C@@]23O[C@@]12C1(Oc2cccc4cccc(c24)O1)[C@@H]1O[C@@H]1[C@@H]3O,IC50,A2780,> 10 µM
same,IC50,[1],> 10 µM
same,MIC,[2],> 250 µg/mL
same,IC50,Pyricularia oryzae,> 200 µg/mL
same,MIC,Pseudomonas,> 250 µg/mL
same,MIC,[3],> 250 µg/mL
same,MIC,Xanthomonas vesicatoria,> 250 µg/mL
same,IC50,A549,> 10 µM
same,MIC,Ralstonia solanacearum,> 250 µg/mL
same,MIC,Bacillus subtilis,> 250 µg/mL
same,IC50,[4],> 10 µM
same,IC50,[5],> 10 µM
O=C1C=C[C@H](O)[C@@]23O[C@@]12C1(Oc2cccc4cccc(c24)O1)[C@@H]1O[C@@H]1[C@@H]3O,IC50,A2780,> 10 µM
same,IC50,[1],> 10 µM
same,MIC,[2],50 µg/mL
same,IC50,Pyricularia oryzae,105 µg/mL
same,MIC,Pseudomonas,50 µg/mL
same,MIC,[3],50 µg/mL
same,MIC,Xanthomonas vesicatoria,50 µg/mL
same,IC50,A549,8.8 µM
same,MIC,Ralstonia solanacearum,50 µg/mL
same,MIC,Bacillus subtilis,50 µg/mL
same,IC50,[4],> 10 µM
same,IC50,[5],5.1 µM
COC(=O)Nc1nc2ccccc2[nH]1 [CARBENDAZIM],IC50,Pyricularia oryzae,6.3 µg/mL
O=C1CCC2(Oc3cccc4cccc(c34)O2)c2c(O)ccc(O)c21 [PALMARUMYCIN CP17],IC50,A2780,> 10 µM
same,IC50,[1],> 10 µM
same,MIC,[2],> 250 µg/mL
same,IC50,Pyricularia oryzae,> 200 µg/mL
same,MIC,Pseudomonas,> 250 µg/mL
same,MIC,[3],> 250 µg/mL
same,MIC,Xanthomonas vesicatoria,> 250 µg/mL
same,IC50,A549,> 10 µM
same,MIC,Ralstonia solanacearum,> 250 µg/mL
same,MIC,Bacillus subtilis,> 250 µg/mL
same,IC50,[4],> 10 µM
same,IC50,[5],> 10 µM
CN[C@@H]1[C@H](O[C@H]2[C@H](O[C@H]3[C@H](O)[C@@H](O)[C@H](N=C(N)N)[C@@H](O)[C@@H]3N=C(N)N)O[C@@H](C)[C@]2(O)C=O)O[C@@H](CO)[C@H](O)[C@H]1O.CN[C@@H]1[C@H](O[C@H]2[C@H](O[C@H]3[C@H](O)[C@@H](O)[C@H](N=C(N)N)[C@@H](O)[C@@H]3N=C(N)N)O[C@@H](C)[C@]2(O)C=O)O[C@@H](CO)[C@H](O)[C@H]1O.O=S(=O)(O)O.O=S(=O)(O)O.O=S(=O)(O)O [STREPTOMYCIN SULFATE],MIC,[2],5 µg/mL
same,MIC,Pseudomonas,7.5 µg/mL
same,MIC,[3],5 µg/mL
same,MIC,Xanthomonas vesicatoria,10 µg/mL
same,MIC,Ralstonia solanacearum,5 µg/mL
same,MIC,Bacillus subtilis,5 µg/mL
